ChEMBL document CHEMBL1165850, “Synthesis, biological evaluation and molecular docking of novel series of spiro [(2H,3H) quinazoline-2,1'- cyclohexan]-4(1H)-one derivatives as anti-inflammatory and analgesic agents” (Eur J Med Chem, 2010)

Experiments:
Mus musculus [1] = assay: Analgesic activity in mouse assessed as reaction time administered 1 hr before test measured after 2 hrs by hot plate test; type: functional
In short: (§1)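 Hot-plate test in adult mice (20–25 g), plate at 52 °C (±0.1 °C). Vehicle, compounds or tramadol (20 mg/Kg b wt) were given 60 min before testing. Latency to lick a hind paw or jump was recorded before dosing and at 1 and 2 h after. Values are mean ± S.E. of six animals per group, with Dunnett's test against control.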

Rattus norvegicus [2] = assay: Antiinflammatory activity in rat assessed as reduction in carrageenan-induced paw edema at 9 mg/kg, ip administered 1 hr before carrageenan challenge measured after 3 hrs; type: functional; parameters: unit not given here; conditions: route intraperitoneal
In short: (§2)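 Adult rats of either sex (150–200 g), randomly grouped. Compounds were dissolved in DMSO and given i.p. at 9 mg/kg; indomethacin was given at 10 mg/kg; controls received DMSO i.p. Dosing was 1 h before 100 ul of 1% carrageenan in saline injected subplantar into the right hind paw. Paw volume was measured by planimeter before and at 1, 2, 3 and 4 h. Values are mean ± S.E., analysed by one-way ANOVA with LSD.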

Mus musculus [3] = assay: Analgesic activity in mouse assessed as reaction time administered 1 hr before test measured after 1 hr by hot plate test; type: functional; in short: as §1
Rattus norvegicus [4] = assay: Gastrointestinal toxicity in Wistar rat assessed as ulcerogenic effect at 9 mg/kg, po after 7 hrs; type: organism-based; parameters: dose 9 mg/kg, route oral; conditions: in vivo
In short: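 Male Wistar rats, 150–175 g, groups of 5, fasted 48 h, then given 9 mg/kg orally as an aqueous suspension (10 mL/kg). Killed 7 h later. Stomachs were opened along the greater curvature and inspected for irritation, scored as number of ulcers, ulcer severity and number of rats with ulcers per 5. Ethanol control, indomethacin reference. Reported as mean ± S.E.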

Rattus norvegicus [5] = assay: Antiinflammatory activity in rat assessed as reduction in carrageenan-induced paw edema at 9 mg/kg, ip administered 1 hr before carrageenan challenge measured after 1 hr; type: functional; parameters: unit not given here; conditions: route intraperitoneal; in short: as §2
Rattus norvegicus [6] = assay: Antiinflammatory activity in rat assessed as reduction in carrageenan-induced paw edema at 9 mg/kg, ip administered 1 hr before carrageenan challenge measured after 2 hrs; type: functional; parameters: unit not given here; conditions: route intraperitoneal; in short: as §2
Mus musculus [7] = assay: Analgesic activity in mouse assessed as reaction time at 20 mg/kg administered 1 hr before test measured after 1 hr by hot plate test; type: functional; in short: as §1
Mus musculus [8] = assay: Analgesic activity in mouse assessed as reaction time at 20 mg/kg administered 1 hr before test measured after 2 hrs by hot plate test; type: functional; in short: as §1

SMILES	Time (Mus musculus [1]) [s]	Activity (Rattus norvegicus [2])	Time (Mus musculus [3]) [s]	UI (Rattus norvegicus [4])	Activity (Rattus norvegicus [5])	Activity (Rattus norvegicus [6])	Time (Mus musculus [7]) [s]	Time (Mus musculus [8]) [s]
CN(C)c1ccc(C2CC(c3ccc(N4C(=O)c5ccccc5NC45CCCCC5)cc3)=NN2c2ccccc2)cc1 (centres undefined)	20.5	66.4	15	10.4	57.9	65.4	–	–
O=C1c2ccccc2NC2(CCCCC2)N1c1ccc(C2=NN(c3ccccc3)C(c3ccco3)C2)cc1 (centres undefined)	10.9	82.5	9.2	–	52.2	79.1	–	–
CCOC(=O)c1ccc(N2C(=O)c3ccccc3NC23CCCCC3)cc1	14.6	67.8	12	–	44.2	59.6	–	–
COc1ccc(/C=N/NC(=O)c2ccc(N3C(=O)c4ccccc4NC34CCCCC4)cc2)cc1	16.9	88.7	13.3	–	72.4	88	–	–
O=C(NN1C(=O)CN(C2CCCCC2)C1=S)c1ccc(N2C(=O)c3ccccc3NC23CCCCC3)cc1	13	77.2	8.9	–	54.9	66.7	–	–
NNC(=O)c1ccc(N2C(=O)c3ccccc3NC23CCCCC3)cc1	17	82.1	9.4	–	57.5	85.7	–	–
NS(=O)(=O)c1ccc(N2C(=O)c3ccccc3NC23CCCCC3)cc1	17.5	87.7	9.5	–	57.7	78.9	–	–
O=C1c2ccccc2NC2(CCCCC2)N1c1ccc(S(=O)(=O)Nc2ncccn2)cc1	21.6	80.1	19.8	0.6	60.4	74.1	–	–
CCC(=S)NS(=O)(=O)c1ccc(N2C(=O)c3ccccc3NC23CCCCC3)cc1	19.1	88.6	11	–	67.5	83.4	–	–
N#Cc1c(-c2ccc(F)cc2)cc(-c2ccc(N3C(=O)c4ccccc4NC34CCCCC4)cc2)[nH]c1=O	13.5	88	11.8	–	85.4	74.6	–	–
N#Cc1c(-c2ccccc2O)cc(-c2ccc(N3C(=O)c4ccccc4NC34CCCCC4)cc2)[nH]c1=O	19.4	76.4	24.9	0	49.4	71.8	–	–
O=C(NN1C(=O)CSC1c1cccs1)c1ccc(N2C(=O)c3ccccc3NC23CCCCC3)cc1 (centres undefined)	18.4	55.9	21	0.4	56.2	65.1	–	–
O=C(NNC(=S)NC1CCCCC1)c1ccc(N2C(=O)c3ccccc3NC23CCCCC3)cc1	17.2	83.9	9.3	–	65.1	82.1	–	–
N#Cc1c(-c2ccccc2O)cc(-c2ccc(N3C(=O)c4ccccc4NC34CCCCC4)cc2)[nH]c1=N	18.4	68.6	14.6	2	61	66.6	–	–
O=C(/C=C/c1ccco1)c1ccc(N2C(=O)c3ccccc3NC23CCCCC3)cc1	17.1	94.8	9.6	–	60.4	93.8	–	–
O=C(NN1C(=O)CC(=O)N(C2CCCCC2)C1=S)c1ccc(N2C(=O)c3ccccc3NC23CCCCC3)cc1	17.1	85.1	9.4	–	61.7	79.3	–	–
CC(=O)N1N=C(c2ccc(N3C(=O)c4ccccc4NC34CCCCC4)cc2)CC1c1ccco1 (centres undefined)	17	83.5	9.5	–	49.9	88.7	–	–
N#Cc1c(-c2ccc(F)cc2)cc(-c2ccc(N3C(=O)c4ccccc4NC34CCCCC4)cc2)[nH]c1=N	17.8	81.3	24.1	3.2	66.4	78.2	–	–
CC(=O)c1ccc(N2C(=O)c3ccccc3NC23CCCCC3)cc1	17	81.5	9.1	–	54.6	80.9	–	–
COc1ccc2c(c1)c(CC(=O)O)c(C)n2C(=O)c1ccc(Cl)cc1 [INDOMETHACIN]	–	–	–	9.8	–	–	–	–
COc1cccc(C2(O)CCCCC2CN(C)C)c1 (centres undefined) [TRAMADOL]	–	–	–	–	–	–	17.6	18.2
